In ChEMBL document CHEMBL1764956, “Inhibitory effects of Mannich bases of heterocyclic chalcones on NO production by activated RAW 264.7 macrophages and superoxide anion generation and elastase release by activated human neutrophils” (Bioorg Med Chem, 2011):

Assays:
[1] = tested on: Neutrophil; experiment: Inhibition of FMLP/CB-stimulated elastase release in human neutrophils treated for 5 mins before FMLP/CB challenge using MeO-Suc-Ala-Ala-Pro-Val-p-nitroanilide as a substrate; assay type: functional, cell-based
Procedure, shortened: (§1)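 Human neutrophils (6×10^5/ml) with 100 µM MeO-Suc-Ala-Ala-Pro-Val-p-nitroanilide, equilibrated 37 °C 2 min, drug 5 min, then activated by 100 nM FMLP plus 0.5 µg/ml cytochalasin B. Absorbance at 405 nm monitored continuously. Expressed as % of release in drug-free FMLP/CB control. Mean ± S.E.M., n = 3–4; IC50 = 50% inhibition.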

[2] = tested on: Neutrophil; experiment: Inhibition of FMLP/CB-stimulated superoxide anion generation in human neutrophils treated for 5 mins before FMLP and CB challenge for 10 mins and 3 mins respectively by spectrophotometer analysis; assay type: functional, cell-based
Procedure, shortened: (§2)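 Human neutrophils in Ca2+-free HBSS pH 7.4 plus 0.5 mg/ml ferricytochrome c and 1 mM Ca2+. Equilibrated 37 °C 2 min, drug 5 min, cytochalasin B (1 µg/ml) 3 min, then 100 nM FMLP 10 min. SOD-inhibitable ferricytochrome c reduction followed at 550 nm with stirring. Mean ± S.E.M., n = 3–4; IC50 = 50% inhibition.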

[3] = tested on: RAW264.7; experiment: Cytotoxicity against mouse RAW264.7 cells assessed as cell viability after 4 hrs by MTT assay; assay type: cell-based; conditions: RAW264.7, 4 h
Procedure, shortened: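 RAW 264.7 macrophages (ATCC) grown in DMEM with 10% heat-inactivated FCS and penicillin/streptomycin at 37 °C, 5% CO2, in 96-well plates. Cells incubated with MTT (5 mg mL-1) for 4 h at 37 °C. Formazan dissolved in acid-SDS. Viability taken from mitochondria-dependent MTT reduction.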

[4] = tested on: RAW264.7; experiment: Inhibition of LPS/IFNgamma-induced NO production in mouse RAW264.7 cells after 24 hrs by Griess reagent method; assay type: functional, cell-based; conditions: RAW264.7, 24 h
Procedure, shortened: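 RAW 264.7 cells grown to confluence in 96-well plates (~200,000 cells/well), then given fresh medium with LPS (1 µg mL-1) plus IFN-γ (50 U mL-1); compounds added together with stimulus. Nitrite in medium read at 24 h: Griess reagent (1% sulfanilamide, 0.1% naphthylenediamine, 5% phosphoric acid), OD550, against sodium nitrite standards made in medium. IC50 = 50% inhibition.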

[5] = tested on: Neutrophil; experiment: Inhibition of FMLP/CB-stimulated elastase release in human neutrophils at 30 uM treated for 5 mins before FMLP/CB challenge using MeO-Suc-Ala-Ala-Pro-Val-p-nitroanilide as a substrate relative to control; assay type: functional; procedure, shortened: as §1
[6] = tested on: Neutrophil; experiment: Inhibition of FMLP/CB-stimulated superoxide anion generation in human neutrophils at 30 uM treated for 5 mins before FMLP and CB challenge for 10 mins and 3 mins respectively by spectrophotometer analysis relative to control; assay type: functional; procedure, shortened: as §2
[7] = tested on: Neutrophil; experiment: Inhibition of FLMP-stimulated Ca2+ mobilization in human neutrophils assessed as maximum intracellular Ca2+ concentration at 10 uM treated for 5 mins before stimulation by fluo-3 AM-based spectrofluorometry; assay type: functional
Procedure, shortened: (§3)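 Human neutrophils (dextran sedimentation, Ficoll Hypaque, hypotonic erythrocyte lysis; >98% viable) loaded with 2 µM fluo-3 AM, 37 °C, 45 min, washed, 3×10^6 cells/ml in Ca2+-free HBSS. Stimulated with 0.1 µM FMLP with 1 mM Ca2+, 37 °C, stirring; ex 488/em 520 nm. [Ca2+]i = Kd[(F−Fmin)/(Fmax−F)], Fmax with 0.05% Triton X-100, Fmin with 20 mM EGTA. Mean ± SEM.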

[8] = tested on: Neutrophil; experiment: Inhibition of FLMP-stimulated Ca2+ mobilization in human neutrophils assessed as time required to decrease half of Ca2+ at 10 uM treated for 5 mins before FLMP challenge by fluo-3 AM-based spectrofluorometry; assay type: functional, cell-based; procedure, shortened: as §3

Row | Compound | IC50 [1] | IC50 [2] | IC50 [3] | IC50 [4] | inhibition at 30 µM [5] | inhibition at 30 µM [6] | Activity [7] | T1/2 [8]
1 | COc1ccc(/C=C/C(=O)c2cccc(C)c2)c(CN2CCOCC2)c1O | 2.95 µM | 3.16 µM | – | – | – | – | – | –
2 | O=C(/C=C/c1ccccn1)c1ccc(O)c(CN2CCOCC2)c1O | 21.2 µM | 12.6 µM | 11.4 µM | 1.73 µM | – | – | – | –
3 | O=C(/C=C/c1cccs1)c1cccc(O)c1CN1CCOCC1 | 24.3 µM | 10.5 µM | 12.7 µM | 2.49 µM | – | – | – | –
4 | Cc1ccsc1/C=C/C(=O)c1ccc(O)c(CN2CCOCC2)c1 | 18.2 µM | 16.4 µM | – | 1.39 µM | – | – | – | –
5 | O=C(/C=C/c1cccnc1)c1ccc(CN2CCOCC2)c(O)c1 | 6.66 µM | 5.96 µM | – | 0.23 µM | – | – | – | –
6 | CCOc1cc(O)c(C(=O)/C=C/c2sccc2C)cc1CN1CCOCC1 | – | 19.9 µM | 2060 µM | 8.13 µM | – | – | – | –
7 | CC(C)Oc1cc(O)c(C(=O)/C=C/c2cccs2)cc1CN1CCOCC1 | – | 19.4 µM | 47.7 µM | 0.23 µM | – | – | – | –
8 | COc1cc(O)c(C(=O)/C=C/c2ccco2)cc1CN1CCOCC1 | – | 15.8 µM | 1440 µM | 6.06 µM | 17.9% | – | – | –
9 | O=C(/C=C/c1ccccc1)c1ccc(O)c(CN2CCOCC2)c1 | – | 16.6 µM | 35 µM | 15.6 µM | 9.32% | – | – | –
10 | O=C(/C=C/c1ccccn1)c1ccc(O)c(CN2CCOCC2)c1 | 20.9 µM | 15.2 µM | 6.56 µM | 3.41 µM | – | – | – | –
11 | COc1cc(O)c(C(=O)/C=C/c2cccs2)cc1CN1CCOCC1 | – | 10.2 µM | 148 µM | 3.61 µM | – | – | – | –
12 | O=C(/C=C/c1ccccn1)c1ccc(CN2CCOCC2)c(O)c1 | 2.47 µM | 2.63 µM | 78 µM | 0.72 µM | – | – | – | –
13 | Cc1ccsc1/C=C/C(=O)c1cccc(O)c1CN1CCOCC1 | 18.6 µM | 9.6 µM | 182 µM | 3.39 µM | – | – | – | –
14 | CC(C)Oc1ccc(C(=O)/C=C/c2cccs2)c(O)c1CN1CCOCC1 | – | 3.39 µM | 34 µM | 2.21 µM | – | – | – | –
15 | c1ccc2c(c1)[I+]c1ccccc1-2 [DIPHENYLENEIODONIUM] | – | 1.02 µM | – | – | – | – | – | –
16 | COc1cc(O)c(C(=O)/C=C/c2ccccc2)cc1CN1CCOCC1 | – | 2.86 µM | 0.19 µM | 0.2 µM | – | – | – | –
17 | O=S(=O)(F)Cc1ccccc1 [PHENYLMETHYLSULFONYLFLUORIDE] | 95 µM | – | – | – | – | – | – | –
18 | O=C(/C=C/c1ccccn1)c1cc(CN2CCOCC2)c(O)c(CN2CCOCC2)c1 | 18.9 µM | 14.8 µM | 190 µM | 2.52 µM | – | – | – | –
19 | CCOc1cc(O)c(C(=O)/C=C/c2ccc(C)o2)cc1CN1CCOCC1 | – | 19.9 µM | 91.3 µM | 10.5 µM | – | – | – | –
20 | COc1ccc(/C=C/C(=O)c2cccnc2)c(CN2CCCCC2)c1O | 20.1 µM | 13 µM | – | – | – | – | – | –
21 | COc1ccc(/C=C/C(=O)c2cc(CN3CCOCC3)c(OC)cc2O)cc1 | – | 5.77 µM | 1860 µM | 3.35 µM | – | – | – | –

Row | Compound | IC50 [1] | IC50 [2] | IC50 [3] | IC50 [4] | inhibition at 30 µM [5] | inhibition at 30 µM [6] | Activity [7] | T1/2 [8]
22 | CC(C)=CCOc1ccc(C(=O)/C=C/c2sccc2C)c(O)c1CN1CCOCC1 | – | – | 11 µM | 0.93 µM | – | 21.5% | – | –
23 | O=C(/C=C/c1ccco1)c1cccc(O)c1CN1CCOCC1 | – | 18.2 µM | 17.2 µM | 2.5 µM | 39.7% | – | – | –
24 | O=C(/C=C/c1cccnc1)c1ccc(O)c(CN2CCOCC2)c1 | – | 23.5 µM | 53.2 µM | 0.82 µM | 20.4% | – | – | –
25 | O=C(/C=C/c1ccccn1)c1ccc(CN2CCOCC2)c(O)c1CN1CCOCC1 | 1.44 µM | 1.66 µM | 24.3 µM | 0.018 µM | – | – | – | –
26 | COc1ccc(/C=C/C(=O)c2ccco2)c(CN2CCCCC2)c1O | – | 4.18 µM | – | – | – | – | – | –
27 | COc1ccc(C(=O)/C=C/c2ccccn2)c(O)c1CN1CCOCC1 | 0.95 µM | 0.68 µM | 10.8 µM | 1.73 µM | – | – | 208.65 nM | 8.43 s
28 | O=C(/C=C/c1cccs1)c1ccc(O)c(CN2CCOCC2)c1 | – | 25.4 µM | 6830 µM | 0.47 µM | 19.3% | – | – | –
29 | Cc1ccsc1/C=C/C(=O)c1cc(CN2CCOCC2)c(O)c(CN2CCOCC2)c1 | – | – | 56.9 µM | 0.44 µM | 15.4% | 33.8% | – | –
30 | O=C(/C=C/c1ccco1)c1ccc(O)c(CN2CCOCC2)c1 | – | – | 10 µM | 0.16 µM | – | 27.4% | 276.51 nM | 28.1 s
31 | Cc1ccc(/C=C/C(=O)c2ccc(O)c(CN3CCOCC3)c2)o1 | – | 25.6 µM | 0.006 µM | 1.28 µM | – | – | – | –
32 | O=C(/C=C/c1ccncc1)c1ccc(O)c(CN2CCOCC2)c1 | 13.7 µM | 8.85 µM | 111 µM | 4.14 µM | – | – | – | –
33 | COc1ccc(/C=C/C(=O)c2ccc(C)cc2)c(CN2CCOCC2)c1O | 6.97 µM | 2.76 µM | – | – | – | – | – | –
34 | COc1ccc(/C=C/C(=O)c2cccs2)c(CN2CCCCC2)c1O | – | 8.32 µM | – | – | – | – | – | –
35 | COc1cc(O)c(C(=O)/C=C/c2cccnc2)cc1CN1CCOCC1 | 4.52 µM | 2.65 µM | 2810 µM | 11.8 µM | – | – | – | –
36 | O=C(/C=C/c1ccncc1)c1ccc(CN2CCOCC2)c(O)c1 | 2.28 µM | 1.6 µM | 110 µM | 0.055 µM | – | – | – | –
37 | CCOc1cc(O)c(C(=O)/C=C/c2ccco2)cc1CN1CCOCC1 | – | – | 16.9 µM | 16.5 µM | – | 39.9% | – | –
38 | COc1ccccc1OC(=O)CNC(=O)Cc1ccc(C(=O)c2ccc(C)cc2)n1C [AMTOLMETIN GUACIL] | – | – | – | 51.3 µM | – | – | – | –
39 | CCOc1cc(O)c(C(=O)/C=C/c2ccccn2)cc1CN1CCOCC1 | 1.24 µM | 0.89 µM | 0.18 µM | 15.1 µM | – | – | – | –
40 | O=C(/C=C/c1ccccc1)c1cccc(O)c1CN1CCOCC1 | 5.19 µM | 2.81 µM | 9.95 µM | 2.3 µM | – | – | – | –
41 | CCOc1cc(O)c(C(=O)/C=C/c2cccnc2)cc1CN1CCOCC1 | 3.48 µM | 2.42 µM | 4.46 µM | 15.4 µM | – | – | – | –
42 | CCOc1cc(O)c(C(=O)/C=C/c2ccccc2)cc1CN1CCOCC1 | – | 3.35 µM | 1.6 µM | 0.29 µM | – | – | – | –
